# This is a sample that favours compounds with a hit; in the whole collection about 2% have one here.
# Myeloid diff MLP = myeloid differentiation induction. ER-HoxA9 myeloid progenitors, lysozyme-GFP differentiation, flow cytometry. AID 624256. 1% of 360,000 active. calls only at 10 µM;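 active means normalized GFP-positive differentiation at or above the plate's own cutoff, the solvent-only control mean plus 3 SD; inconclusive means no clear call, values can overlap the other calls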;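 further: cells exposed to compound for four days before flow analysis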
# NR2E3 ag-1 = activates human photoreceptor nuclear receptor NR2E3. Q9Y5X4. GST-NR2E3/biotin-RetCOR TR-FRET, 1536-well. inhibition of corepressor binding, % at 4.78 µM. 0.12% of 320,000 active. AID 2300;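 active means percent inhibition above the cutoff of mean plus 3 SD of all tested compounds, set per screening campaign, cut at about 20% in these data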;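 further: 0% = DMSO wells and 100% = biotin wells as full block of FRET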
# Target sequence (Q9Y5X4 whole entry, looked up): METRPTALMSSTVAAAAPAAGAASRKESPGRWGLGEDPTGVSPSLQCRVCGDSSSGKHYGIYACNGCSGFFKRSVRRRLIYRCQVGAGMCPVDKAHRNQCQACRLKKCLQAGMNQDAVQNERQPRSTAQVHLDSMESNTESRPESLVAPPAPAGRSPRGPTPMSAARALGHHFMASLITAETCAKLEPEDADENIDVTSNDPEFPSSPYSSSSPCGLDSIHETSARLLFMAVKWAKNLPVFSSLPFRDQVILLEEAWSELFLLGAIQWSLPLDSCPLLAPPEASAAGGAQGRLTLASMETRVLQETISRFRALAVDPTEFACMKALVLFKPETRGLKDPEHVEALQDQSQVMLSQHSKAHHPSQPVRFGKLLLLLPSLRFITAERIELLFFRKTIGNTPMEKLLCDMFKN
#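 Material: NR2E3–RetCOR corepressor complex | Quantity: 1.35 nM GST-tagged NR2E3 final | Schedule: 5 h at 4 °C | Replication: Singlicate compound wells | Reagent: RetCOR corepressor, biotinylated, 7 nM | Controls: Biotin wells as high control, 0.6% DMSO wells as low control | Signal: TR-FRET, Eu(K)-anti-GST donor, streptavidin-D2 acceptor, ex 340, em 617/671 nm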
# T cell HTS = T cell immune modulation candidate; 2C CD8+ T cell-vesicle binding, flow cytometry; hits give low values; AID 2052; response (vesicle binding), % at 7 µM; 0.068% of 330,000 active;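 active means response, share of CD8 T cells binding vesicles, and their 90th percentile fluorescence all below set limits, cut at about 80% in these data, passing the limit was not always enough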;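 further: values below 100% mean blocked vesicle binding to the CD8+ T cells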
#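 Material: murine 2C transgenic CD8+ T lymphocytes / Also added: QL9-peptide-loaded Drosophila micro-vesicles bearing Ld, ICAM-1 and B7-1 / Schedule: binding step 1.5 h, 37 °C, antibody labelling 20 min, ice / Signal: flow cytometry, PE anti-B7-1 (FL2) versus Alexa647 anti-CD8 (FL8), PFA-fixed / Evaluation: percent CD8+ FL2 mean versus row control / Benchmarks: naked versus QL9-loaded vesicles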
# NR2E3 ag-2 = activates human NR2E3 receptor; AID 602229; CHO-S Gal4-NCOR/VP16-NR2E3 two-hybrid, luciferase; 0.35% of 360,000 active; inhibition of corepressor binding, % at 3.98 µM;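 active means inhibition above the mean of all tested compounds plus 3 SD, cut at about 70% in these data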;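 further: 0% = DMSO with NR2E3 transfected cells and 100% = cells lacking NR2E3 construct; higher means lower luciferase signal from less NR2E3 corepressor binding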
# FXN GAA850 act = frataxin GAA850 promoter activation; HEK293 lucGAA850 FXN promoter luciferase reporter, 24 h; percent of 10 µM SAHA response; activation, % at 6 µM; 0.56% of 360,000 active;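 active means activation above the average of all compounds screened plus 3 SD, cutoff fixed separately per campaign, cut at about 7.5% in these data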;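 further: 0% = DMSO wells and 100% = 10 µM SAHA wells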
# Myeloid diff = promotes myeloid progenitor differentiation; ER-HoxA9 myeloid progenitors, GFP/Mac1 double-positive flow; shares compounds with Myeloid diff MLP; 2% of 2,300 active; calls only;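 active means share of green or green-and-red cells above 9 and 9% in run 1 or 4 and 3% in run 2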
# GFP autofluor = compound fluorescence in myeloid differentiation counter-screen; AID 651707; ER-HoxA9 myeloid progenitors, no estrogen, GFP autofluorescence flow cytometry; vehicle wells 0%, positive control 100%; 7.4% of 2,300 active; shares compounds with Myeloid diff MLP; fluorescence response, % (concentration not given with the values);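 active means over 5% cells positive for green fluorescent reporter, or over 2% positive for both it and APC stain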;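 further: range taken on the double positive population between DMSO and positive control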
# * hit, by the source's call; i = inactive; ? = inconclusive; . = no result given; + = active, no number.
SMILES,Myeloid diff MLP,NR2E3 ag-1,T cell HTS,NR2E3 ag-2,FXN GAA850 act,Myeloid diff,GFP autofluor
O=C(NC1CCN(Cc2ccccc2)CC1)C1CCN(c2nnc(-n3cccc3)s2)CC1,?,2.1,117.4,10.5,0.3,.,.
O=[N+]([O-])C1C(c2ccccc2)=NOC1c1ccccc1O (configuration not stated),i,-1.0,639.9,-59.6,0.4,.,.
Cc1ccccc1NC(=O)Nc1nc(C(N)Cc2ccccc2)cs1 (configuration not stated),i,.,.,18.5,-2.8,.,.
COc1ccccc1CCNC(=O)Cc1cccs1,i,1.0,368.8,-16.5,2.2,.,.
COc1ccccc1CNC(=O)c1cc(-c2ccccc2C)n(CC2CC(c3cccc([N+](=O)[O-])c3)=NO2)n1 (configuration not stated),i,2.2,527.6,-38.1,-3.0,.,.
CNCC[C@H](Oc1cccc2ccccc12)c1cccs1,i,1.8,439.4,23.9,-1.5,i,0.0
CC(=O)NC(Cc1ccccc1F)C(=O)NC1CCN(C(=O)c2cnccn2)CC1 (configuration not stated),i,-2.1,309.5,-16.3,0.0,.,.
O=C(OCC(=O)c1c[nH]c2ccccc12)c1cccc(S(=O)(=O)N2CCCCCC2)c1,i,-0.2,525.9,-2.0,-0.2,i,0.0
CCOc1ccc(/C(O)=C2/C(=O)C(=O)N(c3nc(C)c(C)s3)C2c2ccco2)cc1 (configuration not stated),i,7.5,175.7,-55.2,0.7,i,9.0*
COC(=O)[C@]12CCCCC=C1N(Cc1cccc3ccccc13)C(=O)[C@H](CC(=O)NCCC(C)C)C2,i,.,.,7.5,.,.,.
O=C(O)CSc1c(-c2ccccc2)c2cc(Cl)ccc2[nH]c1=O,i,3.2,466.1,18.7,1.7,.,.
COc1ccccc1NC(=O)CSc1nnc(-c2ccco2)n1Cc1ccco1,i,2.7,483.0,-11.8,0.0,i,0.6
Cc1ccc(C)c(N=Nc2nc3ccccc3n2C)c1,+,-0.1,487.9,-81.8,-1.5,i,0.0
CC(=O)N1CCN(C(=O)CCc2nc3ccccc3c(=O)[nH]2)CC1,+,5.8,199.2,9.1,0.7,i,0.0
CCCc1nc2c3ccccc3ccn2c1Cc1cccc(F)c1,i,.,.,-38.0,.,.,.
COc1ccc(CCNc2ccc(N3C(=O)CC(C)C3=O)cc2[N+](=O)[O-])cc1 (configuration not stated),i,1.3,691.0,-6.7,1.2,.,.
O=C(NCc1nnnn1-c1ccc(F)cc1)c1ccc([N+](=O)[O-])o1,+,-1.6,99.2,10.1,3.5,i,4.3
NC(=S)N/N=C/c1ccc(-c2ccc([N+](=O)[O-])cc2)o1,i,-3.4,460.1,-9.4,1.9,i,3.2
Nn1cnnc1SC1CCCCC1NS(=O)(=O)c1ccccc1 (configuration not stated),+,2.1,186.9,17.1,1.5,i,0.6
COc1ccc(C(=O)/C=C2\Sc3ccccc3N2C)cc1,i,-2.4,136.5,-152.5,5.9,.,.
Cc1ccc(S(=O)(=O)NCc2ccccc2)cc1C(=O)NCC(=O)Nc1c(C)cccc1C,i,.,.,22.5,-2.0,.,.
Cc1cccc2c(N)c3c(nc12)CCCC3 (tested in a mixture with another compound),i,.,.,-12.5,2.3,.,.
CC(C)c1cc(C(=O)Nc2cc(Cl)ccc2O)no1,i,5.4,136.0,-117.8,7.5,.,.
C=CCn1nnnc1SCC(=O)Nc1ccc(C(=O)OC)cc1,i,3.2,0.0,-16.1,0.3,.,.
Cc1ccc(S(=O)(=O)CCC(=O)OCC(=O)Nc2ccc(N3CCOCC3)cc2)cc1,i,0.6,232.0,-16.0,-0.5,.,.
SMILES,Myeloid diff MLP,NR2E3 ag-1,T cell HTS,NR2E3 ag-2,FXN GAA850 act,Myeloid diff,GFP autofluor
CC(O)(c1cccnc1)c1nc(-c2cccc(F)c2)cs1 (configuration not stated),i,.,.,-3.8,4.0,.,.
COc1ccccc1CNc1nc(NCc2ccc(C(C)C)cc2)c2sccc2n1,i,.,.,19.3,2.3,i,0.0
O=Cc1ccc2c(c1)OCCOCCOCCOCCO2,i,.,.,-44.4,-0.2,.,.
CC1CN(C(=O)CN2C(=O)NC3(CCCCCCC3)C2=O)CC(C)O1 (configuration not stated),+,-0.8,605.1,5.5,4.6,i,0.8
COc1cc(Cl)ccc1OCc1cc(C(=O)N2CCN(C)C(=O)[C@@H]2C)no1,i,.,.,-92.0,2.3,.,.
CC1CCCCC1NC(=O)CSc1nc2ccccc2c(=O)n1Cc1ccco1 (configuration not stated),+,7.5,233.3,1.4,0.7,i,0.3
Cc1cc(C)cc(NC(=O)CCN2CCCC2)c1,+,-2.7,130.2,5.2,-1.5,i,0.0
O=C(CN1C(=O)c2cccnc2Oc2ccc(Cl)cc21)Nc1ccccc1F,+,6.2,465.8,-1.7,1.3,i,0.4
COc1c(C)cc(C(O)c2ncc(-c3ccc4ccccc4c3)[nH]2)cc1C (configuration not stated),i,.,.,21.3,2.4,.,.
COc1cc(CN2CCN(Cc3ccc4cc(F)ccc4n3)CC2CCO)cc(OC)c1 (configuration not stated),i,-0.8,161.7,-16.8,0.6,i,0.0
O=C(CCc1nc2ccccc2[nH]c1=O)OCC(=O)N1CCc2ccccc21,i,4.4,441.9,-27.4,-3.0,i,0.0
CC(=O)Nc1cccc(/C(C)=N/Nc2ccc(S(=O)(=O)Nc3ccccc3C(=O)O)cc2[N+](=O)[O-])c1,i,.,.,-12.7,0.5,.,.
CCCCNc1c(-c2ccc(OC)c(SC(C)CC)c2)nc2cnccn12 (configuration not stated),i,.,.,17.6,-3.8,.,.
O=C(c1cccs1)N1CCN(C2CCCCC2)CC1,i,2.5,741.4,0.2,-2.4,.,.
Cc1c(C(=O)Nc2nccs2)oc2ccc(F)cc12,i,-12.0,139.2,-72.0,4.5,.,.
COc1ccc(/C=C/C(=O)O)cc1Cl,i,-3.1,322.9,0.6,0.1,.,.
Cc1ccc(NC(=O)CN(C)Cc2cc(=O)n3ccsc3n2)cc1,i,2.4,334.5,11.5,2.6,i,1.3
CC(=O)C1=C(O)C=C(c2ccco2)CC1c1ccco1 (configuration not stated),i,2.8,354.1,-12.9,4.1,i,0.0
CC(C)C[C@@H]1NC(=O)[C@H](C(C)C)NC(=O)c2cc([N+](=O)[O-])cc(I)c2NCC[C@@H](C(N)=O)NC1=O,.,0.4,.,.,.,.,.
